High-throughput results (PubChem BioAssay)
Hits are enriched below; roughly 2.3% of the tested compounds scored in any of these assays.
MT1-MMP act inh = MT1-MMP (human) activation inhibition. AID 651647. HT1080 RFP-PRO-GFP cells, GFP/RFP ratio fluorescence, overnight; percent of plate control window, DMSO zero. P50281. 360,000 tested, 0.061% active. GFP/RFP ratio change, % at 20 µM;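 active means GFP/RFP ratio change of at least 30% with cell ATP level not reduced by more than half and red fluorescence within 50% of control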
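Test system: HT1080 cells expressing an RFP-PRO-GFP fluorescent reporter construct / Compound dosing: single-point 20 µM compound, 1% DMSO / Schedule: cells overnight before dosing, compound overnight, 37 °C, 5% CO2 / Evaluation: GFP/RFP fluorescence ratio / Control set: DMSO and RFP-L50D-GFP cell wells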
DNMT1 inh = inhibitors of human DNMT1 | 360,000 tested, 0.83% active | AID 588458 | P26358 | DNMT1 molecular beacon, Hinp1I cleavage, fluorescence | inhibition (reported as % activation of signal), % at 10 µM; in the data active means inhibition above about 50%
SKN-1 inh = inhibitors of C. elegans SKN-1. inhibition, % at 21.8 µM. 360,000 tested, 0.49% active. C. elegans VP596 Pgst-4::GFP/RFP ratio, acrylamide-induced, 24 h. AID 624304;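 active means interference check ratio from 0.5 to 1.5 plus GFP to RFP signal ratio inhibition reaching or exceeding a fixed threshold, cut at about 30% in these data, passing the limit was not always enough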
CSN inh = blocks human CSN-mediated cullin deneddylation | Q92905 | Purified CSN, SCF-Nedd8-OG deneddylation, fluorescence polarization | inhibition, % at 12.5 µM | 360,000 tested, 0.38% active | AID 651999;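 active means pattern-corrected inhibition above about 35%, with an unprinted fluorescence ratio check between 0.5 and 1.5, limit read from the data, passing the limit was not always enough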
Target sequence (Q92905 whole entry, looked up, one chain of several): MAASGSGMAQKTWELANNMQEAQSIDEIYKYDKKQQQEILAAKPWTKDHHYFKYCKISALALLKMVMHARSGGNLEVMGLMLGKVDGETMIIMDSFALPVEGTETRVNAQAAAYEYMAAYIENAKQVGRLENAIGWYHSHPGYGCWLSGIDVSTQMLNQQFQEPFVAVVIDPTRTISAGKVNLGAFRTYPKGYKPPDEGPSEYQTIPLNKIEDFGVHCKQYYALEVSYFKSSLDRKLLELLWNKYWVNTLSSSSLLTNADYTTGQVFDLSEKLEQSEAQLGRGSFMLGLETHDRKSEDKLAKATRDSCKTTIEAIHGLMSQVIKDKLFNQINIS
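Schedule: reaction 90 min, room temperature / Assay system: HEK293T-derived human Csn5 enzyme / Input: Csn5 at 0.24 nM final / Measure: inhibition of Csn5 cleavage, % / Control set: substrate-only high control, full reaction low control / Technique: fluorescence polarization of the substrate / Buffer or medium: Tris/NaCl/DTT buffer, pH 7.5 / Reagent: SCFSkp2-Nedd8OG substrate at 10 nM final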
SUMO1-SIM PPI = alters human SUMO1 binding to SIM partners; 360,000 tested, 0.33% active; inhibition, % at 20 µM; SUMO1 binding to a labelled peptide, TR-FRET, 1 h; P63165; in the data active means inhibition above about 37%
Target sequence (P63165 whole entry, looked up): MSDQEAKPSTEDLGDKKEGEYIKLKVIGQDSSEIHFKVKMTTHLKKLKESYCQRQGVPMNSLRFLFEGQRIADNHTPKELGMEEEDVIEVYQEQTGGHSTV
Rpn11 block = inhibitors of human proteasome Rpn11; 360,000 tested, 0.59% active; human 26S proteasome, Ub4-pepOG fluorescence polarization; 20S core pre-blocked with epoxomicin; O00487; inhibition, % at 20 µM;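 active means inhibition at 20 µM, scaled to each plate's controls, above about 33%, limit read from the data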
DNMT1 interf DR = shows spectral interference in the DNMT1 beacon assay. shares compounds with DNMT1 inh. molecular beacon fluorescence, spectral interference counter-screen. IC50, µM. 200 tested, under 10 active; call rule not given here
DNMT1 inh conf = confirmation of human DNMT1 inhibitors. shares compounds with DNMT1 inh. DNMT1 molecular beacon HinP1I cleavage, fluorescence. inhibition, % at 10 µM. 2,300 tested, 8% active;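 active means average inhibition of at least 30% in the single-concentration confirmation test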
DNMT1 interf = counter-screen for DNMT1 inhibitors: spectral interference; shares compounds with DNMT1 inh; 2,300 tested, 1% active; DNMT1 molecular beacon spectral interference counterscreen, fluorescence 485/520; activation (fluorescence interference), % at 10 µM;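 active means activation of at least 30% at 10 µM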;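 further: DNMT1 catalytic domain with a HinP1I cleavage step and a FAM/dabcyl DNA beacon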
Each line names hits and unclear results; the compound was inactive in the other large screens (follow-up assays come after a bar, where shown).

COc1ccc(NC(=O)/C(C#N)=C/c2ccc(Br)o2)cc1	DNMT1 inh 99 | DNMT1 inh conf inactive | DNMT1 interf inactive
COC(=O)[C@H]1C[C@H](OC(=O)NCc2ccccc2F)[C@@]2(O)CN(S(=O)(=O)c3ccc(C)cc3)CC2[C@H]1C(=O)OC (stereo partly drawn)	none
CC1CCCCN1CCNC(=O)c1ccc2c(c1)N(Cc1cccc(Cl)c1)C(=O)c1ccccc1S2(=O)=O (stereo not drawn)	DNMT1 inh 86 | DNMT1 inh conf inactive | DNMT1 interf inactive
CC(=O)c1ccc(OCc2cn(CC(=O)c3ccc(O)cc3)nn2)cc1	none
O=C(Nc1ccncc1)c1cc(C2CCCCN2C(=O)CCc2ccccc2)on1 (stereo not drawn)	none
N#C/C(=C\c1ccc(OCc2ccccc2)cc1)C(=O)Nc1nc2c(s1)CCN(Cc1ccccc1)C2	none (not shown: Rpn11 block)
CN1OC[C@@H]2CN[C@H](c3ccc(-c4cc5ccccc5o4)cc3)C[C@@H]21	none
Cc1ccc(NC(=O)COC(=O)Cn2c(C)csc2=O)c([N+](=O)[O-])c1	DNMT1 inh 50.9 | DNMT1 inh conf inactive | DNMT1 interf inactive
CCOC(=O)c1c(C)[nH]c(C(=O)N2CCN(C(=O)OCC)CC2)c1C	none
CC(C)(C)C(=O)Cn1ncc(Cl)c(Cl)c1=O	none
COc1ccc(Cl)cc1NC(=O)c1cccc([N+](=O)[O-])c1O	DNMT1 inh 66 | DNMT1 inh conf inactive | DNMT1 interf inactive
Cc1ccc(-n2nc3c(c2NC(=O)c2ccc(Br)o2)CSC3)c(C)c1	DNMT1 inh 53 | DNMT1 inh conf inactive | DNMT1 interf inactive
O=C(N/N=C/c1ccc(-c2ccccc2C(=O)O)o1)c1cccs1	DNMT1 inh 62.6 | DNMT1 inh conf inactive | DNMT1 interf inactive
COc1ccc(-c2cc(C(=O)NCc3ccc(F)cc3)[nH]n2)c(C)c1	none
CCOc1ccc(C=NNc2ccc(S(=O)(=O)Nc3ccccc3C(=O)O)cc2[N+](=O)[O-])cc1	DNMT1 inh 85, SUMO1-SIM PPI 110 | DNMT1 interf DR inactive | DNMT1 inh conf 102 | DNMT1 interf inactive
Cc1nn(CC(=O)Nc2ccc3c(c2)nc(CCN2CCCCC2)n3C)c(=O)c2ccccc12	none
CC(=O)c1cnc(N(C)C)s1	none
CC1(Cc2cccc(C#N)c2)C(=O)Nc2c(Cl)cccc21 (stereo not drawn)	none
Cc1cc(C(=O)NNC(=O)/C=C/c2ccco2)c(C)o1	DNMT1 inh 88.0 | DNMT1 inh conf inactive | DNMT1 interf inactive
COc1cccc(Nc2nc(C(N)Cc3ccc(C(F)(F)F)cc3)cs2)n1 (stereo not drawn)	none
COc1ccc(C(C)(O)c2nc(-c3ccc(N(C)C)cc3)cs2)cc1 (stereo not drawn)	none (no result: MT1-MMP act inh)
Cc1ccccc1-c1cc(=O)c2c(O)cccc2o1	none
Cc1cccc(NC(=O)CSc2cc(C)c(C#N)c3nc4ccccc4n23)c1	DNMT1 inh 52 | DNMT1 inh conf inactive | DNMT1 interf inactive
Fc1cccc(Cl)c1C1SCc2nc3ccccc3n21 (stereo not drawn)	none
CC(=O)NCCC(=O)Nc1cccc(S(=O)(=O)N(C)c2ccccc2)c1	DNMT1 inh 56 | DNMT1 inh conf inactive | DNMT1 interf inactive
CCOC(=O)C1(C)CCN1C(=O)c1ccc(Cl)nc1 (stereo not drawn)	none
COC(=O)[C@@]12C[C@@H](CC(=O)N3CCCCC3)C(=O)N(Cc3ccco3)C1=CCC(C)(C)C2	none (no result: DNMT1 inh, Rpn11 block)
Cc1ccc(C(=O)Nc2nc(-c3ccc([N+](=O)[O-])cc3)cs2)o1	DNMT1 inh 51.4 | DNMT1 inh conf inactive | DNMT1 interf inactive
NS(=O)(=O)c1ccc(NC(=O)C2Cc3ccccc3CN2C(=O)c2ccco2)cc1 (stereo not drawn)	DNMT1 inh 59.2 | DNMT1 inh conf inactive | DNMT1 interf inactive
CCOc1ccc(OCC)c(NC(=O)CCSCCc2ccccn2)c1	DNMT1 inh 88.8 | DNMT1 inh conf inactive | DNMT1 interf inactive
O=c1oc(-c2ccccc2)nc2sc3c(c12)CCC3	DNMT1 inh 96 | DNMT1 inh conf inactive | DNMT1 interf inactive
CC(=O)Nc1cccc(-c2csc(C(O)c3cccc(Cl)c3)n2)c1 (stereo not drawn)	none
OC(c1ccc(Cl)c(F)c1)c1ncc(-c2cccc(C(F)(F)F)c2)[nH]1 (stereo not drawn)	none
CC(=O)NC(C)(c1ccccc1)c1nc(-c2cnc3ccccc3c2)cs1 (stereo not drawn)	none
O=c1[nH]c(C(Cl)Cl)nc2sc3c(c12)CCN(Cc1ccccc1)C3	DNMT1 inh 86.6 | DNMT1 inh conf inactive | DNMT1 interf inactive
C/C(N)=N\S(=O)(=O)c1ccc(Cl)cc1	none
Cc1ccc(-n2c(C)nc3oc4ccccc4c(=O)c3c2=O)cc1	DNMT1 inh 99.4 | DNMT1 inh conf inactive | DNMT1 interf inactive
O=C(NCC1CCCO1)c1cc(-c2ccco2)nc2ccccc12 (stereo not drawn)	DNMT1 inh 84 | DNMT1 inh conf inactive | DNMT1 interf inactive
COCCNC(=O)C1CCCN(C(=O)c2ccc3sccc3c2)CC1 (stereo not drawn)	none
CC1=C(C(=O)N(C(C)C)C(C)C)CC(CC(=O)NC2CCCCC2)C(=O)N1Cc1ccc(F)cc1 (stereo not drawn)	none
Cc1cccc(NC(=O)c2nc[nH]c2C(=O)NCCN(CCNC(=O)c2[nH]cnc2C(=O)Nc2cccc(C)c2)CCNC(=O)c2[nH]cnc2C(=O)Nc2cccc(C)c2)c1	none
Cc1ccc(-c2nn(-c3ccccc3)cc2C=C2SC(=S)N(CCS(=O)(=O)O)C2=O)cc1	DNMT1 inh 76, CSN inh 47, SUMO1-SIM PPI 72 | DNMT1 interf DR inactive | DNMT1 inh conf 107 | DNMT1 interf inactive
O=C(O)CCN1C(=O)/C(=C\c2ccc(OCc3ccccc3)c(OCc3ccccc3)c2)SC1=S	DNMT1 inh 98.3 | DNMT1 inh conf inactive | DNMT1 interf inactive
COCCNc1nc(Oc2cncc(Cl)c2)c2sccc2n1	none
COc1ccc(NC(=O)CN2C(=O)S/C(=C/c3cccn3-c3ccc(C(=O)O)cc3)C2=O)cc1	DNMT1 inh 78 | DNMT1 inh conf inactive | DNMT1 interf inactive
